Source: ChEMBL document CHEMBL4616650, “Spongian Diterpenoids Derived from the Antarctic Sponge Dendrilla antarctica Are Potent Inhibitors of the Leishmania Parasite” (J Nat Prod, 2020)

Columns and labels:
Leishmania donovani = experiment: Antileishmanial activity against Leishmania donovani MHOM/SD/75/1246/130 amastigotes infected in mouse J774A.1 cells incubated for 72 hrs by DRAQ5 fluorescent probe based assay; assay type: functional, organism-based; conditions: MHOM/SD/75/1246/130, J774.A1, 72 h
Procedure, shortened: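 Axenic amastigotes grown at 37 °C in RPMI 1640 pH 5.5 with HEPES, MES, hemin, xanthine, Tween-80, tryptone-peptone, 20% heat-inactivated FBS. 2000 J774A.1 macrophages per well infected at 10:1 parasites:cells, 24 h, 37 °C, 5% CO2; extracellular parasites washed off. Compounds from 10 μg/mL top, 1:2 serial dilutions, 72 h. Fixed 2% paraformaldehyde, DraQ5 5 μM nuclear stain; high-content imaging counts amastigotes per 500 macrophages; IC50 derived.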

J774.A1 = experiment: Cytotoxicity against mouse J774A.1 cells incubated for 72 hrs by CellTiter 96 AQueous One solution cell proliferation assay; assay type: cell-based; conditions: J774.A1, 72 h
Procedure, shortened: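 J774A.1 macrophages in RPMI 1640 with 10% heat-inactivated FBS, pH 7.2. Seeded at 50 000 cells per well with six 2-fold dilutions, final 50 to 1.6 μg/mL, 72 h at 37 °C, 5% CO2. MTS reagent added for a further 4 h; absorbance read at 490 nm.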

[1] = Selectivity index, ratio of cytotoxicity against mouse J774A.1 cells to antileishmanial activity against Leishmania donovani MHOM/SD/75/1246/130 amastigotes infected in mouse J774A.1 cells; assay type: toxicity, cell-based; conditions: read-out: Ratio IC50

Row | SMILES | IC50 (Leishmania donovani) [µM] | IC50 (J774.A1) [µM] | selectivity ratio [1]
1 | CO[C@@H]1O[C@@H](OC)c2c1ccc([C@@]1(C)CCCC(C)(C)C1)c2[C@@H](C)C(=O)O [MEMBRANOLIDE C] | 0.8 | > 133 | > 166
2 | CCCCCCCCCCCCCCCCOP(=O)([O-])OCC[N+](C)(C)C [MILTEFOSINE] | 2.9 | > 120 | 
3 | CC(=O)O[C@@H]1O[C@H]2OC(=O)[C@H](C)C3=C([C@@]4(C)CCCC(C)(C)C4)CC[C@@H]1[C@H]32 | 3.5 | > 133 | > 38
4 | CC(=O)O[C@@H]1O[C@H]2OC(=O)[C@H](C)C3C([C@@]4(C)CCCC(C)(C)C4)=CC=C1C32 (stereo partly specified) | 3.1 | 12.3 | 4
5 | COC(=O)[C@H](C)c1c([C@@]2(C)CCCC(C)(C)C2)ccc2c1C(=O)OC2 | 9.7 | 76.8 | 
6 | CC(=O)O[C@@H]1O[C@H]2OCC3=C(C)[C@@H]([C@@]4(C)CCCC(C)(C)C4)CC[C@@H]1[C@H]32 | 11.2 | 73.4 | 

Now from value to molecule, other results behind:

Row | IC50 (Leishmania donovani) [µM] | SMILES | IC50 (J774.A1) [µM] | selectivity ratio [1]
7 | 12 | CO[C@H]1O[C@@H](OC(C)=O)c2ccc([C@@]3(C)CCCC(C)(C)C3)c([C@@H](C)C(=O)O)c21 | 62.9 | 
8 | > 29 | CO[C@H]1OC(=O)[C@H](C)c2c([C@@]3(C)CCCC(C)(C)C3)ccc(C=O)c21 | 54.6 | 
9 | 6.5 | CO[C@@H]1O[C@H](OC)c2c1ccc([C@@]1(C)CCCC(C)(C)C1)c2[C@@H](C)C(=O)O | > 133 | 
10 | 6.6 | CO[C@H]1O[C@@H](OC)c2c1ccc([C@@]1(C)CCCC(C)(C)C1)c2[C@@H](C)C(=O)O [MEMBRANOLIDE D] | 95 | 
11 | 26.7 | CO[C@H]1OC(=O)c2ccc([C@@]3(C)CCCC(C)(C)C3)c([C@@H](C)C(=O)O)c21 | 42.4 | 
12 | 1.4 | CO[C@H]1O[C@H](OC)c2c1ccc([C@@]1(C)CCCC(C)(C)C1)c2[C@@H](C)C(=O)O | > 133 | > 95
13 | 1.9 | C[C@H]1C(=O)O[C@@H](O)c2c(C=O)ccc([C@@]3(C)CCCC(C)(C)C3)c21 | > 150 | > 100
